Screening results from PubChem BioAssay.
Scp1 inh = Scp-1 (human) phosphatase inhibition; 0.88% of 340,000 active; Q9GZU7; Recombinant Scp1, phosphopeptide, malachite green phosphate absorbance; inhibition, % at 20 µM;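 active = inhibition above about 50% at 20 µM, limit read from the data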;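 note: plate controls were DMSO wells with enzyme for no effect and wells lacking enzyme for full effect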
Target sequence (Q9GZU7 76-261 limits assumed): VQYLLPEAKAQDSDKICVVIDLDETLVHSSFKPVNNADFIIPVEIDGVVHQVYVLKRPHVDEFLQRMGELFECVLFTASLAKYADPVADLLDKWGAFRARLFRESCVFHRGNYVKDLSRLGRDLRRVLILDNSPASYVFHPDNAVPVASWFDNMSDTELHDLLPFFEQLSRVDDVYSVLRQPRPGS
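System: SCP-1 catalytic domain; Reagent: Phospho 17-mer peptide substrate; Doses: one concentration, 20 µM, with 1.0% DMSO; Incubation: 45 min room-temperature reaction, 5 min colour, 30 min stabiliser; Signal: Phosphate-binding colour reagent, absorbance read at 630 nm.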
DNMT1 inh = DNMT1 (human) enzyme inhibition. P26358. DNMT1 molecular beacon, Hinp1I cleavage, fluorescence. inhibition (reported as % activation of signal), % at 10 µM. 0.83% of 360,000 active. AID 588458; in the data active = inhibition above about 50%
CSN deneddyl inh = inhibitors of human CSN-mediated cullin deneddylation; 0.38% of 360,000 active; AID 651999; Purified CSN, SCF-Nedd8-OG deneddylation, fluorescence polarization; inhibition, % at 12.5 µM;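 active = pattern-corrected inhibition above about 35%, with an unprinted fluorescence ratio check between 0.5 and 1.5, limit read from the data, passing the limit was not always enough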;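 note: 0% = enzyme with substrate and 100% = substrate without enzyme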
Target sequence (Q92905 whole entry, looked up, one chain of several): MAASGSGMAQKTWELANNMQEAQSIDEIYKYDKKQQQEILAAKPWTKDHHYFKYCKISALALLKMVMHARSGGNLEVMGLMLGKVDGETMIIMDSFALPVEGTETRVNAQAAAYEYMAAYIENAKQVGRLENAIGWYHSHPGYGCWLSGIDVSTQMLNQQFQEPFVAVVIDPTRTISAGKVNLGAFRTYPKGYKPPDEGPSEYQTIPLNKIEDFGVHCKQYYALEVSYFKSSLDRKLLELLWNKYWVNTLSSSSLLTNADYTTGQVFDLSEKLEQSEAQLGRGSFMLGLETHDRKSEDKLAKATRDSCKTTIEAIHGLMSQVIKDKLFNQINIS
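Assay system: Purified human Csn5 enzyme expressed in HEK293T cells | Amount: Enzyme 0.24 nM | Measured by: Fluorescence polarization readout | Medium: Tris/NaCl/DTT buffer, pH 7.5 | Compound dosing: One concentration, 12.5 µM, 0.25% DMSO | Times: 90 min incubation of compound, enzyme and substrate at room temperature | Control set: no-enzyme wells high, enzyme-with-substrate wells low | Read-out: % inhibition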
LMPTP inh = blocks human LMPTP phosphatase | 0.22% of 360,000 active | P24666 | inhibition, % at 20 µM | AID 651560 | recombinant LMPTP-A, OMFP fluorogenic substrate, fluorescence intensity;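 active = compounds that cut the enzyme signal by at least half of the control window in the single-dose screen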;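 note: plate controls were DMSO wells with enzyme plus substrate for no effect and substrate without enzyme for full effect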
Target sequence (P24666 whole entry, looked up): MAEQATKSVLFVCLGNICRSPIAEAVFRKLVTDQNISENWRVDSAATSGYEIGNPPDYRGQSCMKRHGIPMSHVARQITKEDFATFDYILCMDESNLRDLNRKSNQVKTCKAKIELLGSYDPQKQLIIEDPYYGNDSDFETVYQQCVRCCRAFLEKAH
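Assay system: LMPTP-A enzyme. Input: 0.625 nM LMPTP-A final. Probe or stimulus: 400 µM OMFP. Compound dosing: single 20 µM dose. Schedule: 50 min dark incubation at room temperature. Detection: fluorescence intensity of OMFP turnover product. Read-out: percent inhibition versus substrate-only and uninhibited controls. Benchmarks: no-enzyme low control, uninhibited high control.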
STEP inh = STEP (human) phosphatase inhibition; AID 588621; recombinant STEP, OMFP fluorogenic substrate, fluorescence; 0.25% of 360,000 active; P54829; inhibition, % at 20 µM;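 active = inhibition at 20 µM, scaled per plate between control wells, above about 37%, limit read from the data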;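 note: 0% = DMSO with enzyme and substrate and 100% = substrate only without enzyme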
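System: STEP phosphatase, cell-free reaction; Buffer or medium: Bis-Tris pH 6.0 buffer with DTT, detergent; Incubation: 20 min at room temperature, dark; Measured by: fluorescence, 480/540 nm.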
SUMO1 PPI mod = SUMO1-SIM interaction modulation. SUMO1 binding to a labelled peptide, TR-FRET, 1 h. 0.33% of 360,000 active. inhibition, % at 20 µM. AID 602429; in the data active = inhibition above about 37%
Scp1 confirm = Scp-1 (human) inhibition, single-dose confirmed; 61% of 2,500 active; shares compounds with Scp1 inh; inhibition, % at 20 µM; AID 540281; recombinant SCP-1 catalytic domain, phosphate release, malachite green absorbance;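 note: plate controls were DMSO with enzyme for no effect and buffer wells lacking enzyme for full effect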
MG interference = interferes with malachite green readout, flagging false Scp-1 hits. shares compounds with Scp1 inh. Colorimetric interference counterscreen, malachite green absorbance 630 nm. apparent inhibition (interference), % at 20 µM. 2,500 tested, under 10 active;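 note: compounds added after enzyme reaction finished so only phosphate colour detection is probed; plate controls were DMSO wells with completed Scp-1 reaction for no effect and substrate wells lacking enzyme for full effect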
Scp1 DSF = binds human Scp-1, shifting its melting temperature; thermal shift relative to vanadate control, % at 40 µM; Recombinant SCP1, Sypro Orange thermal shift Tm; shares compounds with Scp1 inh; AID 540329; 25% of 1,500 active;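 active = substances whose mean melting-temperature shift, as a percentage of the reference inhibitor's shift, reaches about 5.3%, limit read from the data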;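 note: 0% = Tm of DMSO wells and 100% = Tm with sodium orthovanadate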
An asterisk follows results filed as active; x = no result given. Most compounds without a hit are left out; they make up all but 1.9% or so of the library.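 Rule for the calls, unless noted: active = inhibition of at least 30% at 20 µM; inactive = the rest.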

SMILES | Scp1 inh | DNMT1 inh | CSN deneddyl inh | LMPTP inh | STEP inh | SUMO1 PPI mod | Scp1 confirm | MG interference | Scp1 DSF
O=S1(=O)C=C(SCc2ccc(F)cc2)Nc2ccccc21 | 3 | 2 | -10 | 0 | 0 | 1 | x | x | x
CCOc1ccccc1NC(=O)CCS(=O)(=O)c1ccc(Br)cc1 | 92* | 105* | 19 | 1 | 39 | 57* | 67* | -16 | -16
Cc1ccc(-c2nc3ccc(C(=O)O)cc3nc2-c2ccc(C)cc2)cc1 | 61* | -1 | -1 | 0 | 1 | -24 | 27 | -9 | x
CCc1ccccc1NC(=O)C1CCCN1S(=O)(=O)c1ccc2c(c1)n(C)c(=O)c(=O)n2C (stereo not drawn) | -7 | 1 | 1 | -2 | -1 | 6 | x | x | x
Cc1ccc(C(=O)C(C)Sc2nnc(N)s2)cc1 (stereo not drawn) | -1 | 1 | -7 | -1 | -3 | -1 | x | x | x
COc1cc(/C=C2/SC(=S)N(Cc3ccccc3)C2=O)cc(Cl)c1O | -13 | -13 | 94 | 2 | -2 | -25 | x | x | x
COc1ccc(S(=O)(=O)Nc2ccc3c(c2)C(=O)N([C@H](C)CO)C[C@H](C)[C@@H](CN(C)C(=O)Nc2c(C)noc2C)O3)cc1 | -3 | 2 | -4 | -2 | 2 | 1 | x | x | x
CC[N+]1(CC)CC2CCC(C)(C1)C2(C)C (stereo not drawn) | 53* | 0 | -6 | -1 | -4 | 3 | 88* | -18 | -6
CCCN(CCC)Cc1c(C(=O)N/N=C/CCc2ccccc2)nnn1-c1nonc1N | -6 | -3 | -2 | 1 | -1 | 6 | x | x | x
Cc1ccc(C)c(NC(=O)CN(C)C(=O)c2cc(-c3cccs3)nn2-c2ccccc2)c1 | 56* | -4 | 1 | 3 | 1 | 1 | -9 | -8 | x
O=[N+]([O-])c1ccc(O)c(Nc2ncnc3ccc(Br)cc23)c1 | 75* | 0 | -13 | 26 | 25 | -5 | 42* | -18 | 14*
Cc1ccc(SCC(=O)Nc2ccc(-c3nnc(-c4ccco4)o3)cc2)cc1 | 70* | 16 | 7 | 30 | 13 | 2 | 77* | -7 | -21
CC(C)C(NS(=O)(=O)c1ccc2c(c1)oc(=O)n2C)C(=O)N1CCN(Cc2ccccc2)CC1 (stereo not drawn) | -12 | 1 | 1 | 2 | -1 | -3 | x | x | x
N#Cc1c(N)nc2c(c1N)CC(COc1ccccc1)O2 (stereo not drawn) | 1 | 1 | 0 | -2 | -8 | 2 | x | x | x
COc1cc(/C=C(\C#N)C(=O)Nc2cccc(C(=O)O)c2)ccc1OCc1ccc(F)cc1 | 56* | 3 | 5 | 1 | 2 | 9 | 27 | -27 | x
CCc1nnc(NC(=O)CSC(=S)N2CCOCC2)s1 | 67* | 1 | -3 | -1 | 3 | 5 | -8 | -10 | x
COc1cccc(NC(=O)CN(C)CC(=O)NCc2ccco2)c1 | -6 | -9 | 1 | 0 | -1 | 3 | x | x | x
NC(=O)C(CC(=O)O)NC(=O)[C@@H]1CCCNc2c(I)cc([N+](=O)[O-])cc2C(=O)N[C@@H](CO)C(=O)N[C@@H](Cc2ccc(O)cc2)C(=O)N1 (stereo partly drawn) | 62* | 10 | 9 | 0 | 3 | -7 | 43* | -13 | 9.8*
CCc1ccc(-c2cc(C(=O)N/N=C/c3ccccn3)[nH]n2)cc1 | -6 | 2 | 2 | -2 | 2 | -5 | x | x | x
COc1cccc(OC)c1C(=O)Nc1ccc(C(=O)NCc2ccccc2)cc1 | -8 | 1 | -3 | 1 | 3 | 4 | x | x | x
COCC1=C(C(=O)OC(C)OC(=O)OC(C)C)N2C(=O)[C@@H](NC(=O)/C(=N\OC)c3csc(N)n3)[C@H]2SC1 (stereo partly drawn) | -4 | -13 | 3 | 2 | 3 | 0 | x | x | x
Cc1oc2cc3oc(=O)c(CC(=O)O)c(C)c3cc2c1-c1ccccc1 | 8 | -3 | 1 | 1 | 2 | 6 | x | x | x
CCOC(=O)N1CCC(NC(=O)CS(=O)Cc2nc(-c3ccc(C)cc3)oc2C)CC1 (stereo not drawn) | -3 | 1 | -3 | 0 | -1 | 4 | x | x | x
Cc1cccc(C(=O)Oc2ccc(/C=N/NC(=O)Cc3ccc([N+](=O)[O-])cc3)cc2)c1 | 52* | 14 | 0 | 0 | -1 | 0 | 36* | -17 | 4
CCC(C)(C)n1nnnc1C(c1ccc(C)cc1)N1CCN(Cc2ccc3c(c2)OCO3)CC1 (stereo not drawn) | 66* | 2 | -1 | -1 | -11 | 1 | -17 | -21 | x
SMILES | Scp1 inh | DNMT1 inh | CSN deneddyl inh | LMPTP inh | STEP inh | SUMO1 PPI mod | Scp1 confirm | MG interference | Scp1 DSF
COc1ccc(NC(=O)CN2C(=O)C(c3ccccc3)=NC23CCCCCC3)cc1 | 59* | 3 | -4 | 1 | 0 | -2 | -26 | -23 | x
COc1ccc(NC(=O)N(C)C[C@H]2Oc3ccc(NC(=O)Nc4c(C)noc4C)cc3C(=O)N([C@H](C)CO)C[C@@H]2C)cc1 | 62* | 4 | 0 | 0 | 2 | 7 | -3 | -20 | x
CC(C)n1ncc2c(C(=O)Nc3ccc(S(C)(=O)=O)cc3)cc(C3CC3)nc21 | -8 | -5 | 0 | 1 | -1 | -7 | x | x | x
Cc1cc([N+](=O)[O-])ccc1N1C(=O)c2ccc(C(=O)Nc3ccccc3C(=O)O)cc2C1=O | -4 | -1 | -3 | 0 | 1 | -17 | x | x | x
COc1ccc(NC(=O)N(C)C[C@H]2Oc3ccc(NS(=O)(=O)c4cn(C)cn4)cc3C(=O)N([C@H](C)CO)C[C@@H]2C)cc1 | 4 | 5 | -3 | -2 | -1 | 1 | x | x | x
Oc1ccc(Nc2ccnc3cc(Cl)ccc23)cc1 | -2 | 1 | 0 | 4 | -1 | -16 | x | x | x
COc1ccc(NC(=O)CSc2ccc3c(c2)OCCO3)cc1S(N)(=O)=O | -7 | -3 | 6 | -2 | 0 | -4 | x | x | x
COc1cccc(NC(=O)CCC(=O)Nc2cc(OC)c(NC(=O)c3cccs3)cc2OC)c1 | -5 | -4 | -1 | 0 | -2 | 18 | x | x | x
Cc1cc(C)nc(SCC(=O)NNS(=O)(=O)c2ccc(C#N)cc2)n1 | 54* | 16 | 0 | -1 | 1 | 15 | 62* | 3 | -4
C[N+]1(C2CCC3CCCC2C3O)CCCC1 (stereo not drawn) | 93* | 3 | 0 | -1 | -3 | 2 | 76* | -16 | -24
COc1ccccc1CN1CC(C(=O)NCc2cc(C(C)C)no2)CCC1=O (stereo not drawn) | 70* | 1 | 0 | -1 | -4 | 5 | -8 | -10 | x
CC(=O)c1ccc(S(=O)(=O)Oc2ccc(C(=O)O)cc2Cl)cc1 | 53* | 25 | 4 | -1 | -4 | 4 | 24 | -6 | x
